mABHD4 FP = ABHD4 (mouse) inhibition, primary FP screen; inhibition, % at 8.92 µM; hit rate 0.54% among 370,000; purified mABHD4, FP-Rh probe fluorescence polarization;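 active means inhibition exceeding the mean over every tested compound plus 3 SD, cut at about 30% in these data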;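 further: 0% = plate median of compound wells and 100% = S159A mutant with DMSO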
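Material: mouse ABHD4 enzyme, wild type; Benchmarks: S159A mutant high control, sample median low control; Buffer or medium: HEPES pH 7.0, NaCl, Pluronic buffer; Signal: fluorescence polarization; Read-out: percent inhibition of probe binding, normalized to plate controls; Timing: pre-incubation 45 min, probe exposure 60 min, at 25 °C; Dosing: 8.92 µM, single dose.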
SIAE primary = human SIAE inhibition, primary screen; Q9HAT2; SIAE FP-Rh probe binding, fluorescence polarization; AID 1053197; inhibition, % at 9.66 µM; hit rate 0.69% among 370,000;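 active means inhibition above a cutoff: mean of compounds within the control limits plus 3 SD of those, cut at about 17% in these data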;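 further: 0% = plate median of compound wells and 100% = probe without SIAE protein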
Target sequence (Q9HAT2 whole entry, looked up): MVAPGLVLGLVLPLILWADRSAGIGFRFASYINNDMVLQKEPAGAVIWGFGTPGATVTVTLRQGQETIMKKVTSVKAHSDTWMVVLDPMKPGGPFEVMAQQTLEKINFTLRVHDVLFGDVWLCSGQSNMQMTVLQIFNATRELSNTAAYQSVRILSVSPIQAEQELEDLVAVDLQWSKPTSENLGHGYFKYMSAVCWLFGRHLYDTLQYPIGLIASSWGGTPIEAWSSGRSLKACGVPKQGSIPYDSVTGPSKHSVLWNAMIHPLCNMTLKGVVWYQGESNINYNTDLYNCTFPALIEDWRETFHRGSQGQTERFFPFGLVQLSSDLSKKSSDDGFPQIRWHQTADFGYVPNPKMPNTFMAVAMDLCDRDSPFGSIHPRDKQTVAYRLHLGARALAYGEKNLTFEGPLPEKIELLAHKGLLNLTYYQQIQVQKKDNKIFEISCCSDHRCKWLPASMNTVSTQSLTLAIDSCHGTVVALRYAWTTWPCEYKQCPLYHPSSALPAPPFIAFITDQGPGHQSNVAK
rCAG RNA binder = molecules binding r(CAG) RNA repeats | r(CAG) RNA repeat, TO-PRO-1 dye displacement fluorescence | inhibition, % at 3 µM | hit rate 1.3% among 370,000 | AID 651821;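 active means inhibition above the plate cutoff, the mean of all test compounds on that plate plus 3 SD, cut at about 35% in these data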;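 further: 0% = DMSO alone and 100% = 100 µM mitoxantrone as full dye displacement; higher means more dye released from RNA so lower well fluorescence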
PRMT1 FP inh = PRMT1 (human) inhibition, primary screen; recombinant PRMT1, activity-based probe fluorescence polarization; inhibition, % at 2.79 µM; hit rate 1.3% among 370,000; AID 652257;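 active means inhibition above about 21% made by adding two undisclosed values, limit read from the data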
TCR CD3 inh = inhibitors of human TCR-CD3 interaction; inhibition, % at 9.4 µM; AID 651800; TAMRA-labeled TCR probe fluorescence, biochemical; hit rate 0.37% among 360,000;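 further: recombinant mutant TCR 2C K166C tagged with TAMRA read by polarization; 0% = receptor in buffer alone and 100% = receptor with positive control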
BSA TAMRA ctr = counter-screen for TCR-CD3 interaction inhibitors: BSA probe; shares compounds with TCR CD3 inh; TAMRA-labeled BSA probe fluorescence counterscreen; inhibition, % at 9.4 µM; hit rate 10% among 1,200; in the data active means inhibition above about 23%;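 further: 0% = buffer low control and 100% = reference high control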
TCR-CD3 conf = confirmation of human TCR-CD3 interaction inhibitors; shares compounds with TCR CD3 inh; TAMRA-labeled TCR probe fluorescence binding assay; AID 652036; hit rate 48% among 1,200; inhibition, % at 9.4 µM
* marks the source's active call; other numbers are inactive results; x = no result given; + = active, no number; ! = not confirmed by another sample. Rows were chosen to be rich in hits. Some 3.3% of all compounds tested hit in one or more screens of this group. Unless noted, no stated cut-off is given here; in the data, active means inhibition above about 19%; inactive means the rest.

SMILES | mABHD4 FP | SIAE primary | rCAG RNA binder | PRMT1 FP inh | TCR CD3 inh | BSA TAMRA ctr | TCR-CD3 conf
C/C=C(/C)C(=O)Nc1cccc(C2=NOC3(C2)C[C@@H](C(N)=O)N(C(=O)c2ccc(OC)cc2)C3)c1 (stereo partly specified) | 1.0 | 14.6 | 3.1 | 0.8 | 37.8* | 3.2 | 3.8
COc1ccc(OC)c(S(=O)(=O)N2CCC(C(=O)NCC3COCCO3)CC2)c1 (stereo unspecified) | 1.0 | 3.8 | 0.5 | -1.0 | x | x | x
CN1CCN(C(=O)/C(=C/c2ccccc2F)NC(=O)c2ccccc2)CC1 | -7.1 | -6.2 | -2.0 | -3.4 | -9.3 | x | x
COC(=O)CN(Cc1cn(Cc2ccccc2)nn1)S(=O)(=O)c1ccccc1Br | -0.9 | 0.9 | 0.9 | -4.3 | x | x | x
Cc1cc(C)n(Cc2ccc(C(=O)N/N=C/c3ccc(-c4ccc([N+](=O)[O-])cc4)o3)o2)n1 | 2.3 | -1.1 | -33.3 | -0.6 | 19.3* | -5.2 | 28.1*
Cc1n[nH]c(=S)n1/N=C/c1c(O)ccc2ccccc12 | 5.2 | 4.7 | 0.8 | 1.0 | 30.1* | -3.6 | 17.7
O=C(CCN1C(=O)/C(=C\c2ccccc2)SC1=S)NNC(=O)c1ccccc1O | 8.1 | -0.8 | 15.6 | 6.0 | 39.9* | -6.2 | 35.8*
O=C(NCc1ccc(Cl)cc1)O[C@H]1CC[C@@]23CCCN2C(=O)CCC[C@H]3C1 | 1.3 | -1.6 | x | -6.3 | x | x | x
O=C(Cn1nc2ccccc2n1)N/N=C/c1cc([N+](=O)[O-])ccc1O | 7.1 | -1.2 | 21.7 | -4.0 | 26.0* | 5.2 | 26.4*
Cc1cccc(NC(=O)NNC(=O)c2ccc3ccccc3c2O)c1 | 13.2 | 16.8 | 9.5 | 1.1 | 32.7* | -7.6 | 29.5*
COc1ccc([C@H]2CC(=O)C[C@@H](CCn3cc(Cc4ccccc4)nn3)O2)cc1 | -3.1 | -1.8 | 2.3 | -5.6 | 23.9* | 7.5 | 5.8
Cc1ccc(O)c(CNc2ccc(S(=O)(=O)Nc3nccs3)cc2)c1 | 1.7 | 5.7 | 20.0 | 1.6 | -2.5 | x | x
COC(=O)c1cc(-c2ccc(-c3ccccc3)c(F)c2)c(=O)n2c1CCC2 | 1.8 | -5.7 | 2.1 | 0.3 | x | x | x
CCOc1cccc(CNc2ccc(O)cc2)c1OCc1ccc(Cl)cc1Cl | 66.1* | 31.8* | 18.6 | 15.1 | 27.1* | 3.1 | 0.3
O=C1CCC[C@H]2C[C@H](NCc3ccc(Cl)cc3)CC[C@]23CCCN13 | 3.6 | 3.4 | x | 2.8 | x | x | x
Cc1ccc(S(=O)(=O)CCC(=O)Oc2ccc3c(C)cc(=O)oc3c2)cc1 | 2.4 | 10.9 | -1.2 | 6.6 | 23.1* | -8.3 | 0.0
COc1cccc(NC2=C(C#N)C(=O)NC(c3cccc(OC)c3O)S2)c1 (stereo unspecified) | 15.2 | -0.2 | 6.9 | 3.4 | -6.7 | x | x
COc1ccc(OC)c(S(=O)(=O)N2CCCCC2C(=O)N2CCN(c3ccc(F)cc3)CC2)c1 (stereo unspecified) | 4.3 | 1.8 | 6.0 | 6.4 | x | x | x
O=C(NN=C1CCCC1)c1ccccc1O | 6.7 | 8.1 | 6.0 | -2.2 | 22.5* | -14.8 | 15.3
Cc1ccc([C@@H]2CC(=O)[C@@H]3CN(S(=O)(=O)c4ccc(C)cc4)[C@H](c4ccccc4)C[C@@H]3N2S(=O)(=O)c2ccc(C)cc2)cc1 | 3.7 | -7.3 | 12.3 | 2.6 | 3.6 | x | x
COc1ccccc1/C=C1\SC(=S)N(N2C(=O)CCCC2=O)C1=O | 15.8 | -3.1 | -0.2 | 0.1 | 1.1 | x | x
Cc1cc(NS(=O)(=O)c2ccc(NC(=O)CSc3nnc(-c4ccccn4)n3-c3ccccc3)cc2)nc(C)n1 | 4.0 | -2.2 | 21.8 | 2.7 | x | x | x
O=C(N/N=C/c1cccc([N+](=O)[O-])c1O)c1cccs1 | 23.4 | 6.6 | 6.9 | 1.0 | 28.7* | -9.6 | 31.4*
O=C(NCC(O)c1ccc([N+](=O)[O-])cc1)C1=COCCO1 (stereo unspecified) | 0.0 | 1.7 | -0.1 | 1.0 | + | 0.3 | 1.4
O=[N+]([O-])c1ccccc1N/N=C/c1ccccc1 | 4.3 | -2.8 | -1.9 | -0.5 | 2.1 | x | x
SMILES | mABHD4 FP | SIAE primary | rCAG RNA binder | PRMT1 FP inh | TCR CD3 inh | BSA TAMRA ctr | TCR-CD3 conf
CCC[C@H]1[C@@H](NC(=O)c2cccnc2)CC[C@@]23CCCN2C(=O)CCC[C@@H]13 | -5.1 | 3.3 | x | 5.0 | x | x | x
Cc1ccc(CNc2ccc(O)cc2)cc1 | 68.4* | 47.7* | 11.8 | 16.1 | 27.5* | -0.8 | 2.1
Cc1ccccc1-n1c(SCC(=O)O)nc2sc3c(c2c1=O)CCCC3 | -11.8 | 4.1 | 10.1 | -4.2 | 1.5 | x | x
CCN1CCN(Cc2ccc(NC(=O)c3ccc(C)c(NC(=O)c4c[nH]c5cc(C(F)(F)F)ccc5c4=O)c3)cc2C(F)(F)F)CC1 | -33.3 | 2.1 | 15.3 | -2.7 | 24.4* | 10.9 | 20.9*!
COc1ccc(CN2C[C@]3(C=C(C)Cn4c(=O)n(-c5ccccc5)c(=O)n43)N(C(=O)OCc3ccccc3)C2=NC(=O)c2ccccc2)c(OC)c1 | -16.1 | 3.9 | 10.8 | -5.2 | x | x | x
CCCCNS(=O)(=O)/C=C/c1ccccc1CNC(=O)OC(C)(C)C | -7.2 | 0.8 | -2.3 | -2.5 | x | x | x
O=C(CSc1ccccc1)NC1CCCCN(Cc2cccc(Cl)c2)C1=O (stereo unspecified) | 2.4 | 0.4 | 2.9 | -1.5 | x | x | x
O=C(Nc1ccc(Cl)c(Cl)c1)Oc1ccc(NC(=O)c2ccco2)cc1 | -57.0 | -131.6 | 11.5 | -1.8 | 39.8* | 4.4 | 15.4
CC(C)CC1NC(=O)c2ccc(Cl)cc2-n2c1nc1cc(F)ccc1c2=O (stereo unspecified) | -10.0 | -0.4 | -0.3 | 0.1 | 169.5* | 5.4 | -1.5
COc1ccc(-c2cnnc(N/N=C/c3ccc(O)c(O)c3)n2)cc1 | 21.4 | 4.9 | 5.7 | 6.1 | 49.4* | -21.4 | 44.3*
COC(=O)[C@]12C[C@H](CC(=O)NCCCN3CCCC3=O)C(=O)N(CCC3=CCCCC3)C1=C[C@H](C(C)C)O[C@@H]2C1CC1 | -1.6 | 0.9 | -2.3 | 4.4 | x | x | x
C[C@H]1[C@@H](C(=O)N2CCCC2)CC(=O)/C(=N/OCc2ccccc2)C[C@@H]1c1ccccc1 | 7.1 | -1.5 | 2.3 | -1.7 | x | x | x
Cc1nc2scc(-c3ccccc3)c2c(=O)n1N | -3.0 | -2.0 | 3.2 | 4.4 | -7.4 | x | x
Cc1nn(CC(=O)NC(=O)NC2CCCC(C)C2C)c(=O)c(C#N)c1C (stereo unspecified) | -5.7 | 3.9 | 0.1 | 8.3 | 23.6* | -4.4 | -2.9
CCNc1ccc(C(=O)O)cc1N | 20.5 | 6.5 | -2.5 | 1.7 | 22.7* | 22.2 | 13.9
C=CCN(c1ccccc1OC)S(=O)(=O)c1cccc(C(=O)OCC(=O)c2c[nH]c3ccccc23)c1 | -87.8 | -111.0 | 18.1 | -0.8 | 43.7* | 1.2 | 1.5
CC(=O)c1cc(-c2ccc3c(c2)OCO3)c(=O)n2c1CCC2 | 2.5 | 2.2 | 1.1 | -1.0 | x | x | x
O=C(CSc1nnc(Cc2cccs2)n1-c1ccc(Cl)cc1)Nc1ccc(OCc2ccccc2)cc1 | -18.5 | -11.9 | 9.8 | -1.0 | x | x | x
COCCNc1oc(-c2ccc(Cl)cc2)nc1C#N | 2.6 | -6.4 | -0.6 | 1.3 | 19.1* | 0.3 | -1.1
COc1cccc(/C=C2\CC3(OC(=O)c4ccc(Cl)cc4)CCCN2C3)c1 (stereo unspecified) | -0.6 | -3.9 | 1.4 | -2.0 | x | x | x
O=C(CCCN1C(=O)S/C(=C\c2ccccc2)C1=O)NNC(=O)c1ccccc1O | 8.9 | 2.0 | 16.7 | 6.7 | 28.4* | -9.7 | 21.6*

Bioassay records as filed in PubChem BioAssay.
